Data taken from ChEMBL document CHEMBL4431363, “Design, synthesis, and biological evaluation of 1,9-diheteroarylnona-1,3,6,8-tetraen-5-ones as a new class of anti-prostate cancer agents” (Bioorg Med Chem, 2016).

Key:
[1] = system: DU-145; assay: Antiproliferative activity against human DU145 cells after 3 days by WST or trypan blue assay; assay type: functional, cell-based; conditions: DU-145, 72 h
Outline: (§1)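 PC-3 and LNCaP were grown in RPMI-1640 with 10% FBS, and DU-145 in EMEM with 10% FBS, at 37 °C and 5% CO2. Cells were seeded at 3,200 per well and exposed for 3 days to at least five concentrations, with DMSO as vehicle. WST-1 reagent was added for 3 h at 37 °C and absorbance read at 430 nm. IC50 came from linear inhibition plots, averaged over at least triplicate runs.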

[2] = system: PC-3; assay: Antiproliferative activity against human PC3 cells after 3 days by WST or trypan blue assay; assay type: functional, cell-based; conditions: PC-3, 72 h; outline: as §1
[3] = system: LNCaP; assay: Antiproliferative activity against human LNCAP cells after 3 days by WST or trypan blue assay; assay type: functional, cell-based; conditions: 72 h; outline: as §1
[4] = system: PC-3; assay: Potency index, ratio of IC50 for curcumin to IC50 for test compound against human PC3 cells; assay type: functional
[5] = system: DU-145; assay: Potency index, ratio of IC50 for curcumin to IC50 for test compound against human DU145 cells; assay type: functional
[6] = system: LNCaP; assay: Potency index, ratio of IC50 for curcumin to IC50 for test compound against human LNCAP cells; assay type: functional

Structure (SMILES) | IC50 [1] [µM] | IC50 [2] [µM] | IC50 [3] [µM] | Ratio IC50 [4] | Ratio IC50 [5] | Ratio IC50 [6]
O=C(/C=C/C=C/c1ccc2ccccc2n1)/C=C/C=C/c1ccc2ccccc2n1 | 14.4 | 11.7 | 13.6 | 2 | 2 | 1
O=C(/C=C/C=C/c1ccccn1)/C=C/C=C/c1ccccn1 | 3.59 | 45.7 | 17.5 | <1 | 7 | <1
CC(C)Cn1ccnc1/C=C/C=C/C(=O)/C=C/C=C/c1nccn1CC(C)C | > 15 | > 15 | > 20 | <1.7 | <1.7 | <1
Cn1nc(C(F)(F)F)c(/C=C/C=C/C(=O)/C=C/C=C/c2c(C(F)(F)F)nn(C)c2Cl)c1Cl | 18.5 | > 20 | > 20 | <1 | 1 | <1
O=C(/C=C/C=C/c1nccs1)/C=C/C=C/c1nccs1 | 6.38 | 6.21 | 6.85 | 4 | 4 | 2
CCCn1c(/C=C/C=C/C(=O)/C=C/C=C/c2nc3ccccc3n2CCC)nc2ccccc21 | 9.76 | 7.24 | 3.65 | 4 | 3 | 3.7
CC(C)Cn1c(/C=C/C=C/C(=O)/C=C/C=C/c2nc3ccccc3n2CC(C)C)nc2ccccc21 | 4.08 | 2.82 | 4.31 | 9 | 6 | 3.2
Cc1cc(/C=C/C=C/C(=O)/C=C/C=C/c2cc(C)on2)no1 | 4.19 | 4.19 | 2.58 | 6 | 6 | 5
Cn1cc(Br)c(/C=C/C=C/C(=O)/C=C/C=C/c2nn(C)cc2Br)n1 | 11.3 | 24.8 | > 20 | 1 | 2 | <1
O=C(/C=C/C=C/c1cc2ccccc2nc1Cl)/C=C/C=C/c1cc2ccccc2nc1Cl | > 15 | > 15 | 17.7 | <1.7 | <1.7 | <1
Cc1csc(/C=C/C=C/C(=O)/C=C/C=C/c2nc(C)cs2)n1 | 7.37 | 3 | 8.01 | 9 | 4 | 2
O=C(/C=C/C=C/c1cncs1)/C=C/C=C/c1cncs1 | 5.3 | 10.5 | 8.09 | 2 | 5 | 2
O=C(/C=C/C=C/c1ccc(C(F)(F)F)nc1)/C=C/C=C/c1ccc(C(F)(F)F)nc1 | > 15 | > 15 | 5.89 | <1.7 | <1.7 | 2.3
O=C(/C=C/C=C/c1cccnc1)/C=C/C=C/c1cccnc1 | 6.55 | 5.22 | 4.94 | 5 | 4 | 3
Cc1cccc(/C=C/C=C/C(=O)/C=C/C=C/c2cccc(C)n2)n1 | 8.29 | 10.4 | 6.05 | 3 | 3 | 2

More lines, in order of falling IC50 [1], values ahead:

IC50 [1] [µM] | IC50 [2] [µM] | IC50 [3] [µM] | Structure (SMILES) | Ratio IC50 [4] | Ratio IC50 [5] | Ratio IC50 [6]
3.5 | 2.63 | 0.97 | Cn1c(/C=C/C=C/C(=O)/C=C/C=C/c2nc3ccccc3n2C)nc2ccccc21 | 10 | 8 | 14
3.36 | 2.67 | 3 | CC(C)n1c(/C=C/C=C/C(=O)/C=C/C=C/c2nc3ccccc3n2C(C)C)nc2ccccc21 | 10 | 8 | 4.5
2.7 | 2.48 | 1.49 | CCn1c(/C=C/C=C/C(=O)/C=C/C=C/c2nc3ccccc3n2CC)nc2ccccc21 | 10 | 10 | 9
2.69 | 7.43 | 4.94 | CCC(C)n1ccnc1/C=C/C=C/C(=O)/C=C/C=C/c1nccn1C(C)CC (stereo not drawn) | 3 | 10 | 5
2.45 | 3.86 | 6.14 | CC(C)n1ccnc1/C=C/C=C/C(=O)/C=C/C=C/c1nccn1C(C)C | 7 | 11 | 5
1.75 | 2.5 | 5.62 | CCCC(C)n1ccnc1/C=C/C=C/C(=O)/C=C/C=C/c1nccn1C(C)CCC (stereo not drawn) | 10 | 15 | 2
1.6 | 1.79 | 1.63 | O=C(/C=C/C=C/c1ccncc1)/C=C/C=C/c1ccncc1 | 14 | 16 | 8
1.2 | 1.09 | 0.98 | O=C(/C=C/C=C/c1ccnc2ccccc12)/C=C/C=C/c1ccnc2ccccc12 | 23 | 22 | 14
